# Screening data as filed in PubChem.
# T cell modulator: modulators of CD8 T cell-vesicle binding, primary screen, mouse 2C CD8+ T cells, flow cytometry; 2C CD8+ T cell-vesicle binding; stronger effect = lower value; response (vesicle binding), % at 7 µM; hit rate 0.068% among 330,000;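 active = response, share of CD8 T cells binding vesicles, and their 90th percentile fluorescence all below set limits, cut at about 80% in these data, passing the limit was not always enough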;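 note: values below 100% mean blocked vesicle binding to the CD8+ T cells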
#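 Read-out – percent CD8+ FL2 mean versus row control · System – murine 2C transgenic CD8+ T lymphocytes · Times – 1.5 h cell–vesicle binding at 37 °C, then 20 min icy labelling · Control set – naked vesicles low, QL9 vesicles with vehicle high · Detection – cytometric PE anti-B7-1 and Alexa647 anti-CD8 signals after 1% paraformaldehyde fixation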
# CASP6 VEID inh: human caspase-6 inhibitors, primary screen, biochemical, VEID-R110 fluorescence, single point, set 2 | P55212 | purified caspase-6, Z-VEID-R110 cleavage fluorescence | inhibition, % at 12.5 µM | hit rate 0.53% among 350,000;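 active = mean inhibition across replicates at least about 35%, with every replicate also reaching that limit, limit read from the data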;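 note: 0% = median of neutral control wells and 100% = no fluorescence left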
# Target sequence (P55212 24-179 limits assumed): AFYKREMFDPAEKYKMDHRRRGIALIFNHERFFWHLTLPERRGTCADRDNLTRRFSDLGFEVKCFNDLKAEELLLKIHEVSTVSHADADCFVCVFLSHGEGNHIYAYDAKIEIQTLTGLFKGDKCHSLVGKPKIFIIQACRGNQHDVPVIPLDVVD
# Target sequence (P55212 194-293 limits assumed): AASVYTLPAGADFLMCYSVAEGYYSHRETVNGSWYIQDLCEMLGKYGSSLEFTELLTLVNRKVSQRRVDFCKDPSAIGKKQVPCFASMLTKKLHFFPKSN
# Vif inh: HIV Vif self-association inhibitors, primary screen, imaging, HEK293T, single point; HEK293T cells, Vif self-association by quenched fluorescence, 24 h; inhibition, % at 7.49 µM; hit rate 0.35% among 340,000; in the data active = inhibition above about 50%, passing the limit was not always enough
# Myeloid diff 2: induction of myeloid progenitor differentiation, primary screen, cell-based, flow cytometry, MLPCN library. hit rate 1% among 360,000. calls only at 10 µM. ER-HoxA9 myeloid progenitors, lysozyme-GFP differentiation;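 active = normalized GFP-positive differentiation at or above the plate's own cutoff, the solvent-only control mean plus 3 SD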;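 note: cells exposed to compound for four days before flow analysis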
# An asterisk follows results filed as active; i = inactive; ? = inconclusive; nt = no result shown; + = active, no number. In the library only some 1.4% were active in any assay of this set; here they are far more common.
SMILES,T cell modulator,CASP6 VEID inh,Vif inh,Myeloid diff 2
COc1cc(/C=C/C(=O)O)ccc1S(=O)(=O)N1CCCc2ccccc21,186,2,96*,i
CCC(C)(C)NC(=O)C(c1ccco1)N(C(=O)c1csnn1)c1cccc(F)c1 (configuration not stated),268,nt,-1,+
CSCCC(NC(=O)COc1ccccc1)C(=O)OCC(=O)c1ccccc1 (configuration not stated),788,5,3,i
CN1c2ccc(-c3ccc(C#N)cc3)cc2[C@@H]2[C@@H](CCN2C(=O)CC2CC2)[C@H]1CO,nt,1,nt,nt
CN(C)S(=O)(=O)c1ccc(Cl)c(C(=O)NCc2ccco2)c1,682,2,-1,i
COc1ccccc1N1CCN(C(=O)c2ccc3ncsc3c2)CC1,nt,0,-2,+
Cc1ccc(Cl)cc1N1CCN(C(c2cccnc2)c2nnnn2C2CCCCC2)CC1 (configuration not stated),i,nt,71*,i
COc1ccc(NC(=O)Nc2ccc3c(c2)[C@@H]2C[C@@H](CC(=O)NCCc4ccccc4)O[C@@H](CO)[C@@H]2O3)cc1,nt,1,nt,nt
CC(C)NC(=O)Nc1ccc2c(c1)CC(=O)N([C@H](C)CO)C[C@H](C)[C@H](CN(C)S(=O)(=O)c1ccccc1)O2,nt,0,nt,nt
CC1(C)CC2CC(C)(CN2Cc2cccc([N+](=O)[O-])c2)C1 (configuration not stated),240,1,57*,i
CCCN1CCc2c(sc(NC(=S)NC(=O)c3ccccc3)c2C#N)C1,219,-57,-2,+
COc1ccc(-n2c(COc3ccccc3)nnc2SCC(N)=O)cc1,251,nt,17,i
COc1ccc2c3c([nH]c2c1)[C@H](CO)N(Cc1cccc(Cl)c1)CC31CN(C(C)=O)C1,nt,0,nt,nt
CCCCCC(=O)Nc1cc(S(=O)(=O)N2CCCCC2)ccc1N1CCCCC1,nt,4,-8,i
COC(=O)CN(n1cnnc1)S(=O)(=O)c1ccccc1Cl,67*,nt,2,i
O=C(O)Cc1sc(NCCc2ccccc2)nc1-c1ccc(F)cc1,i,3,18,+
COCC#Cc1cnc2c(c1)C(=O)N([C@@H](C)CO)C[C@@H](C)[C@@H](CN(C)C(=O)CN1CCOCC1)O2,nt,-1,nt,nt
COc1cc(/C=C2\SC(=O)N(CCNC(=O)c3sc4cc(F)ccc4c3Cl)C2=O)cc(OC)c1OC,330,-1,63*,i
COC(=O)Nc1ccc2c(c1)Nc1ccccc1CC2,375,-1,1,i
Cn1c2ccccc2c2cnn(CC(=O)Nc3ccc(F)cc3F)c(=O)c21,110,-2,-1,+
CCN1C[C@@H]2[C@@H]3C(=O)N(Cc4ccccc4)C(=O)[C@@H]3[C@](CC)(C1=O)N2C(=O)c1ccc(C(F)(F)F)cc1,249,0,-5,i
O=C(O)/C=C\C(=O)Nc1ccc(Oc2ccccc2)cc1,689,nt,2,i
CCC(=O)Nc1ccc2c(c1)C(=O)N(C)C[C@@H](OC)[C@@H](C)CN(CC1CC1)[C@H](C)CO2,nt,2,nt,nt
CCC(=O)N1CC2(C1)CN(C(=O)CC)[C@@H](CO)c1[nH]c3cc(OC)ccc3c12,nt,-2,nt,nt
O=C(NNS(=O)(=O)c1ccc(F)cc1)c1ccccc1F,371,46*,-1,i
SMILES,T cell modulator,CASP6 VEID inh,Vif inh,Myeloid diff 2
CCCC(=O)N1CC2(C1)CN(C(=O)C1CCC1)[C@H](CO)c1[nH]c3cc(OC)ccc3c12,nt,-1,nt,nt
N#Cc1c(-c2ccccc2F)cc(C2CC2)nc1SCC(=O)c1cccs1,216,nt,19,+
CCC(CNc1cc(OC)cc2cccnc12)NC1CCCCC1 (configuration not stated),219,71*,4,i
CCOc1cccc(C(=O)Nc2ccc3oc(Cc4ccc(Cl)cc4)nc3c2)c1,282,0,56*,i
C[C@@H]1CN([C@@H](C)CO)C(=O)c2cccc(NC(=O)Nc3ccc(C(F)(F)F)cc3)c2O[C@@H]1CN(C)S(=O)(=O)c1ccc(Cl)cc1,nt,-1,nt,nt
COC(=O)CSc1nnc(C)n1-c1ccc(C)cc1,249,nt,15,+
Cc1cccc(-c2c(NC(=O)c3ccco3)oc3c(C)cccc3c2=O)c1,960,5,-8,+
CSc1nc2ccc(S(=O)(=O)N3CCOCC3)cc2s1,436,1,16,i
O=C1C=C(Nc2ccccc2)c2ccccc2C1=O,nt,97*,3,?
CC(=O)c1cc(CC=C(C)C)c(O)c(CC=C(C)C)c1O,494,nt,64*,i
COc1cc(C)c(C)cc1S(=O)(=O)N1CCN(Cc2ccccc2)CC1,176,nt,15,i
CCOc1ccc(S(=O)(=O)NCc2cccnc2)cc1NC(=O)c1ccccc1,nt,4,24,i
O=C(CNC(=S)NC(=O)c1ccc(Br)o1)c1ccccc1,194,nt,7,+
C(#Cc1ccccc1)C[N+]1(CC#Cc2ccccc2)CCCC1,480,-6,-3,?
CNC[C@@H]1OCCCC[C@@H](C)Oc2ccc(NC(=O)c3ccncc3)cc2C(=O)N([C@H](C)CO)C[C@H]1C,nt,0,nt,nt
Cc1cc(NC(=O)CSc2nc3ccccc3c(=O)n2CCCC(=O)NCc2ccco2)n[nH]1,159,nt,51*,i
CN(c1ccc(OCC(=O)Nc2cc(Cl)ccc2C(=O)O)cc1)S(=O)(=O)c1ccc(F)cc1,195,36*,2,i
CCOC(=O)c1c(C)c(C(=O)NCc2ccc(OC)cc2)c(C)n1C,201,48*,2,i
O=S(=O)(c1ccccc1)N1CCN(c2cc(-c3ccccc3)nc3ncnn23)CC1,221,nt,nt,+
COc1cc(NCCCC(C)N)c2ncccc2c1 (configuration not stated),nt,nt,nt,i
Cc1cc(C)c2c(CN3CCN(c4ccccc4)CC3)cc(=O)oc2c1,nt,-4,nt,i
COc1cccc(C(=O)OCC(=O)Nc2sc3c(c2C(N)=O)CCC3)c1O,418,41*,-8,i
CC(C)(C)NC(=O)C1CCN(S(=O)(=O)c2cccc3nsnc23)CC1,753,55*,7,i
C[C@@H]1CN([C@@H](C)CO)C(=O)c2cc(-c3cccnc3)cnc2O[C@H]1CN(C)C(=O)C1CC1,nt,-1,nt,nt
C/C=C/c1ccc([C@@H]2[C@@H](CO)N(C(=O)C3CC3)C23CN(S(=O)(=O)CC)C3)cc1,nt,3,nt,nt
CCCCNC1=CC(=O)C(=O)c2ccccc21,419,28,1,+
Cn1c(CNC(=O)CNS(=O)(=O)c2ccccc2)cc(=O)n(C)c1=O,192,3,8,i
COc1ccc(OCc2nnc(SCC(=O)Nc3cccc(Cl)c3)o2)cc1,193,0,51*,i
